Test results: article PMC7613793 (Cell metabolism, 2022)
“Also recorded” adds a separate entry of the source.

Key:
hypothalamic neurons = type: in vivo, mouse
[1] = system: tanycytes and neuron-like cells of the ME and vmARH; assay: pCREB immunohistochemistry in ME/ARH after intravenous liraglutide; type: in vivo, mouse; settings: mice, 90 nmol/Kg, at 1 min, n = 4 animals per group, Fig. 1f-h
In short: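 Male mice, 8-10 weeks, fitted with a jugular vein catheter under ketamine-xylazine. Saline or liraglutide given i.v. at 90 nmol/Kg, then transcardial perfusion with saline and 0.1M PBS-4% PFA (pH 7.4). 30 μm free-floating sections double-stained with chicken anti-vimentin and rabbit anti-phospho-CREB. pCREB-positive tanycytes and neuron-like cells counted in ME, vmARH, dmARH and total ARH, 3–4 sections per animal. Unpaired t-test.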

[2] = system: tuberal region of the hypothalamus; type: in vivo, mouse; settings: mice, intravenous (jugular vein), 90 nmol/Kg, 15 and 60 seconds after injection; Fig. 1a
rat primary tanycytes = assay: pCREB induction in primary tanycytes; type: cell-based; settings: Supplementary Fig. 2a
[3] = system: dipeptidyl peptidase 4 (DPP-4); settings: cited from earlier work
[4] = type: in vivo, mouse
primary tanycytes = type: in vitro ADME, rat; settings: 37 °C
In short: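 Rat tanycytes from median eminences of P10 pups, seeded on coated permeable supports (90 000 cells/cm2) 17 days after isolation: 4 days in 10% donor bovine serum, then 3 days serum-free with insulin and putrescine. On day 7, 15 min preincubation at 37 °C ± 1000 nM exendin9-39. Apical 0.7 nM 125I-liraglutide (1 μCi/ml) ± unlabeled liraglutide 10–10 000 nM, 60 min, 37 °C, shaking. Uptake read from cut supports; release in fresh buffer up to 1 h.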

CCCCCCCCCCCCCCCC(=O)N[C@@H](CCC(=O)NCCCC[C@H](NC(=O)[C@H](C)NC(=O)[C@H](C)NC(=O)[C@H](CCC(N)=O)NC(=O)CNC(=O)[C@H](CCC(=O)O)NC(=O)[C@H](CC(C)C)NC(=O)[C@H](Cc1ccc(O)cc1)NC(=O)[C@H](CO)NC(=O)[C@H](CO)NC(=O)[C@@H](NC(=O)[C@H](CC(=O)O)NC(=O)[C@H](CO)NC(=O)[C@@H](NC(=O)[C@H](Cc1ccccc1)NC(=O)[C@@H](NC(=O)CNC(=O)[C@H](CCC(=O)O)NC(=O)[C@H](C)NC(=O)[C@@H](N)Cc1cnc[nH]1)[C@@H](C)O)[C@@H](C)O)C(C)C)C(=O)N[C@@H](CCC(=O)O)C(=O)N[C@@H](Cc1ccccc1)C(=O)N[C@H](C(=O)N[C@@H](C)C(=O)N[C@@H](Cc1c[nH]c2ccccc12)C(=O)N[C@@H](CC(C)C)C(=O)N[C@H](C(=O)N[C@@H](CCCNC(=N)N)C(=O)NCC(=O)N[C@@H](CCCNC(=N)N)C(=O)NCC(=O)O)C(C)C)[C@@H](C)CC)C(=O)O [liraglutide]
c-Fos activation of neurons in AHN, PVH and LHA, control mice (hypothalamic neurons; anesthetized control mice, ten minutes after intravenous injection, 90 nmol/Kg): activated | c-Fos expression in DMH and ZI, control mice (hypothalamic neurons; control mice, one hour after intraperitoneal injection): did not significantly upregulate c-Fos expression | c-Fos expression, iBot mice (hypothalamic neurons; iBot littermates, one hour after intraperitoneal injection, Fig. 2d-f): unaffected | c-Fos expression in hypothalamic neurons, iBot mice (hypothalamic neurons; mouse, in vivo, iv): failed to significantly induce c-Fos expression | c-Fos activation of neurons in PVH and LHA (not AHN), control mice (hypothalamic neurons; unanesthetized control mice, one hour after intraperitoneal injection, Fig. 2): remain activated | pCREB in tanycytes and neuron-like cells of the ME and vmARH vs saline [1]: markedly induced pCREB | Route of brain entry of fluorescently labeled liraglutide [2]: did not cross the microvascular endothelial cells of the BBB; also recorded: extravasated through the fenestrated vessels of the ME | pCREB in rat primary tanycytes (rat primary tanycytes; liraglutide treatment): induced | Cleavage by DPP-4 and half-life compared to endogenous GLP1 ([3]; ref Kim and Egan, 2008): reduces its cleavage by DPP-4 and prolongs its half-life | Energy expenditure ([4]; control mice, 0.1 mg/kg for 3 consecutive days, vs saline): markedly reduced | Food intake ([4]; control mice, 0.1 mg/kg for 3 consecutive days, vs saline, Fig. 3b): markedly reduced | Fatty acid oxidation ([4]; control mice, 0.1 mg/kg for 3 consecutive days, Fig. 3e): increased fatty acid oxidation | Fat mass ([4]; control mice, 0.1 mg/kg for 3 consecutive days, NMR body composition, Fig. 3d): fat mass reduction | Anti-obesity effects in iBot mice ([4]; mouse, in vivo, 0.1 mg/kg): abrogated

Glucagon-like peptide 1 (GLP1; 7–36 amide)
Degradation by DPP-4 in vivo ([3]; in vivo, ref not given): rapid degradation

^125I-liraglutide: radioactively labeled liraglutide
Liraglutide accumulation in tanycytes relative to endothelial cells (primary tanycytes; 125I-liraglutide 0.7 nM, with or without unlabeled liraglutide 10 μM, transwell, uptake buffer pH 7.4, 60 min, n = 3, 3, 8, 8 wells from 2 independent experiments, Fig. 1c): approximately 4 times | Time to saturation of uptake by tanycytes (primary tanycytes; pulse-chase experiment in vitro, Fig. 1e): ≤ 15 min

exendin 9-39
Effect on liraglutide-induced pCREB in rat primary tanycytes (rat primary tanycytes; co-treatment with liraglutide): blunted

liraglutide^564: fluorescently labeled liraglutide provided by Novo Nordisk
Route of brain entry of fluorescently labeled liraglutide [2]: does not extravasate from BBB vessels
